The source of these data is ChEMBL document CHEMBL4376859, “Prodrugs for nitroreductase-based cancer therapy-3: Antitumor activity of the novel dinitroaniline prodrugs/Ssap-NtrB enzyme suicide gene system: Synthesis, in vitro and in silico evaluation in prostate cancer” (Eur J Med Chem, 2020).

Molecules are shown by their SMILES. Calls of active or inactive are those of the source. The calls are words filed in the database; no cut-off is given here.

For data set [1], the target named is T1, Putative nitroreductase (Staphylococcus saprophyticus subsp. saprophyticus (strain ATCC 15305 / DSM20229 / NCIMB 8711 / NCTC 7292 / S-41), UniProt Q4A0P1).
T1 sequence (Q4A0P1 whole entry): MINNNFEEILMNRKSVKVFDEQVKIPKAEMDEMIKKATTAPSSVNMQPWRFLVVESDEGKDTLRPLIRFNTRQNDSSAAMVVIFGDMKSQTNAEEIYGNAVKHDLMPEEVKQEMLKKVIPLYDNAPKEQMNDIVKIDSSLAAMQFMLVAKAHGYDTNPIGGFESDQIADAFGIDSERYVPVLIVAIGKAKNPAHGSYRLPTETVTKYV
Put plainly: Substrate activity at Staphylococcus saprophyticus nitroreductase NtrB assessed as ratio of Kcat/Km using NADPH as cofactor in Tris-Cl buffer at pH 7.5 incubated for 30 mins by HPLC analysis. The note with it: pH 7.5, 0.5 h. The class given is ADME.

Data set [2] addresses T2, Oxygen-insensitive NAD(P)H nitroreductase (Escherichia coli K-12, UniProt P38489).
T2 sequence (P38489 whole entry): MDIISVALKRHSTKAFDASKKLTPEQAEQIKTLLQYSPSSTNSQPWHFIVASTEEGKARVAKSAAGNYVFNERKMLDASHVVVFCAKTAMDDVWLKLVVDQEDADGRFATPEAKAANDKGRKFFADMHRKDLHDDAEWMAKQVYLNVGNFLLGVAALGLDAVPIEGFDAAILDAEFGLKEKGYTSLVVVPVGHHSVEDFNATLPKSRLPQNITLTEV
Put plainly: Substrate activity at Escherichia coli nitroreductase nfsB assessed as ratio of Kcat/Km upto 1 mM using NADH as cofactor in sodium phosphate buffer at pH 7.5 incubated for 5 mins by RP-HPLC relative to CB1954/NfsB. The class given is ADME. The note with it: pH 7.5, 5 min.

Data set [3] addresses T2, Oxygen-insensitive NAD(P)H nitroreductase. Put plainly: Substrate activity at Escherichia coli nitroreductase nfsB assessed as Kcat upto 1 mM using NADH as cofactor in sodium phosphate buffer at pH 7.5 incubated for 5 mins by RP-HPLC. Format: ADME. The note with it: pH 7.5, 5 min.
Data set [4] has the same target. Put plainly: Substrate activity at Escherichia coli nitroreductase nfsB assessed as ratio of Kcat/Km upto 1 mM using NADH as cofactor in sodium phosphate buffer at pH 7.5 incubated for 5 mins by RP-HPLC. The class given is ADME. To be noted: pH 7.5, 5 min.
In data set [5] the target is T1, Putative nitroreductase. In words: Substrate activity at Staphylococcus saprophyticus nitroreductase NtrB assessed as Kcat using NADPH as cofactor in Tris-Cl buffer at pH 7.5 incubated for 30 mins by HPLC analysis. The class given is ADME. The note with it: pH 7.5, 0.5 h.
For data set [6], the target named is T1, Putative nitroreductase. In words: Substrate activity at Staphylococcus saprophyticus nitroreductase NtrB assessed as ratio of Kcat/Km using NADPH as cofactor in Tris-Cl buffer at pH 7.5 incubated for 30 mins by HPLC analysis relative to CB1954/NfsB. Format: ADME. The note with it: pH 7.5, 0.5 h.
Data set [7] concerns the target T1, Putative nitroreductase. Put plainly: Binding affinity to Staphylococcus saprophyticus nitroreductase NtrB.
Data set [8] can be described thus: Substrate activity at Escherichia coli nitroreductase nfsA assessed as ratio of Kcat/Km using NADPH as cofactor in Tris-Cl buffer at pH 7.5 by spectrophotometry based Michaelis-Menten plot analysis. Format: ADME.
The subject of data set [9] is Hep 3B2. In words: Cytotoxicity against human Hep3B cells assessed as cell viability at 9 to 150 uM after 24 hrs by MTT assay relative to control. The class given is functional. In short, it runs like this:
(§1)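 Hep3B hepatoma, PC-3 prostate cancer and HUVEC (healthy control) cells were exposed to nitro compounds at 150, 75, 38, 19 and 9 µM for 24 h and 48 h. Viability was read by MTT assay, and IC50 values were derived from the growth inhibition curves.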
(In general: Formazan colour is commonly taken as a measure of viable cells.)

Data set [10] in a line: Cytotoxicity against human HUVEC cells assessed as cell viability at 9 to 150 uM after 48 hrs by MTT assay relative to control. The class given is cell-based. The note with it: read-out: Activity. In short, it runs like this:
as §1

Data set [11] has as its system PC-3. Put plainly: Cytotoxicity against human PC3 cells assessed as cell viability at 9 to 150 uM after 24 hrs by MTT assay relative to control. The class given is functional. The procedure, abridged:
as §1

Data set [12] relates to Hep 3B2. In words: Cytotoxicity against human Hep3B cells assessed as cell viability at 9 to 150 uM after 48 hrs by MTT assay relative to control. Format: functional. In short, it runs like this:
as §1

The test system of data set [13] is PC-3. In words: Cytotoxicity against human PC3 cells […] Staphylococcus saprophyticus nitroreductase NtrB assessed as reduction in cell viability in presence of NADH as cofactor after 48 hrs by SRB assay. Format: functional, cell-based. The note with it: PC-3, 48 h. The procedure, abridged:
(§2)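 Compounds were reduced outside the cells by purified His-tag (Ni column) Ssap-NtrB. The reaction mix held 600 µM NADH and compound (150, 39, 9 µM, or 180, 18, 1.8 nM) and was applied to PC-3 cells. Controls were compound alone in 25 mM Tris/HCl pH 7.5, and enzyme alone at 31 µg/mL. After 48 h, SRB absorbance was read at 492 nm and converted to % viability.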
On the technique in general: The SRB assay estimates cell density from bound dye.

In data set [14] the target is T2, Oxygen-insensitive NAD(P)H nitroreductase. In words: Substrate activity at Escherichia coli nitroreductase nfsB assessed as Kcat using NADH as cofactor in Tris-Cl buffer at pH 7.5 by spectrophotometric method. Format: ADME.
The nature of data set [15]: Cytotoxicity against human HUVEC cells assessed as cell viability at 9 to 150 uM after 24 hrs by MTT assay relative to control. Format: cell-based. The note with it: read-out: Activity. The procedure, abridged:
as §1

The nature of data set [16]: Substrate activity at Escherichia coli nitroreductase nfsA assessed as Kcat using NADPH as cofactor in Tris-Cl buffer at pH 7.5 by spectrophotometric method. The class given is ADME.
Data set [17] addresses T2, Oxygen-insensitive NAD(P)H nitroreductase. Put plainly: Substrate activity at Escherichia coli nitroreductase nfsB assessed as ratio of Kcat/Km using NADH as cofactor in Tris-Cl buffer at pH 7.5 by spectrophotometric method based Michaelis-Menten plot analysis. Format: ADME.
The test system of a further data set is nitroreductase nfsA. In words: Substrate activity at Escherichia coli nitroreductase nfsA assessed as Km using NADPH as cofactor in Tris-Cl buffer at pH 7.5 by spectrophotometry based Michaelis-Menten plot analysis. To be noted: Escherichia coli nitroreductase nfsA enzyme. The class given is ADME.
The target in data set [18] is T2, Oxygen-insensitive NAD(P)H nitroreductase. Put plainly: Substrate activity at Escherichia coli nitroreductase nfsB assessed as Km using NADH as cofactor in Tris-Cl buffer at pH 7.5 by spectrophotometric method based Michaelis-Menten plot analysis. The class given is ADME.
Data set [19] is described as follows: Substrate activity at Escherichia coli nitroreductase nfsA assessed as ratio of Kcat/Km using NADPH as cofactor in Tris-Cl buffer at pH 7.5 by spectrophotometric method based Michaelis-Menten plot analysis relative to CB1954/NfsB.
The target of data set [20] is T2, Oxygen-insensitive NAD(P)H nitroreductase. In words: Substrate activity at Escherichia coli nitroreductase nfsB assessed as ratio of Kcat/Km using NADH as cofactor in Tris-Cl buffer at pH 7.5 by spectrophotometric method based Michaelis-Menten plot analysis relative to CB1954/NfsB. The class given is ADME.
A further data set concerns the target T3, Nitroreductase (Bacillus amyloliquefaciens, UniProt Q8VSR5).
T3 sequence (Q8VSR5 whole entry): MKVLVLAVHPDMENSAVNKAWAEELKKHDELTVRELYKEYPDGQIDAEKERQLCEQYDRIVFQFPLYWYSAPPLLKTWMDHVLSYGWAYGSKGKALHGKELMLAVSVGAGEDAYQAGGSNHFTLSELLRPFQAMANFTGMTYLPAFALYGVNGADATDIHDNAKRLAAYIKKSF
Put plainly: Substrate activity at Bacillus amyloliquefaciens nitroreductase ywrO assessed as ratio of Kcat/Km using NADPH as cofactor in sodium phosphate buffer at pH 7.5 by HPLC analysis relative to CB1954/NfsB. Format: ADME.

The test system of data set [21] is PC-3. In words: Cytotoxicity against human PC3 cells assessed as reduction in cell viability after 48 hrs by SRB assay. The class given is functional, cell-based. The procedure, abridged: as §2
For data set [22], the target named is T1, Putative nitroreductase. Put plainly: Substrate activity at Staphylococcus saprophyticus nitroreductase NtrB assessed as Km using NADPH as cofactor in Tris-Cl buffer at pH 7.5 incubated for 30 mins by HPLC analysis. The class given is ADME. The note with it: pH 7.5, 0.5 h.
Data set [23] has as its system PC-3. In words: Cytotoxicity against human PC3 cells assessed as cell viability at 9 to 150 uM after 48 hrs by MTT assay relative to control. The class given is functional. In short, it runs like this: as §1

For orientation: Ki means the equilibrium dissociation constant of an inhibitor or competing ligand from its target. As for `NC(=O)c1cc(N(CCCl)CCCl)c([N+](=O)[O-])cc1[N+](=O)[O-]`, the Kcat/Km at Putative nitroreductase [1] was determined as 9350 M⁻¹ s⁻¹; in data set [4], 10560 M⁻¹ s⁻¹. The “fold change (FC)” value in data set [2] is given as 1.89; at Putative nitroreductase [6], 1.67. The Kcat turned out to be 26.4 s⁻¹ in data set [3] and 0.8 s⁻¹ on Putative nitroreductase [5]. The inhibitory constant (Ki) on Putative nitroreductase [7] came to 7.28 µM.
In general, IC50 refers to the point on the concentration scale where inhibition reaches its midpoint. For orientation: Km means the concentration of substrate that gives half-maximal velocity. Consider `NC(=O)c1cc(N2CC2)c([N+](=O)[O-])cc1[N+](=O)[O-]` [TRETAZICAR], for which the Kcat/Km worked out at 2120 M⁻¹ s⁻¹ on Putative nitroreductase [1], 73000 M⁻¹ s⁻¹ in [8] and 5600 M⁻¹ s⁻¹ in [17]. The Activity in the data set on Hep 3B2 [9], with PC-3 [11], with Hep 3B2 [12] and in the data set on PC-3 [23] was over 80% throughout. For the same molecule, in [10], the viability at 48 h, up to 150 µM is over 80%. Moreover, the half-maximal inhibitory concentration (IC50) in the data set on PC-3 [13] worked out at 0.00179 µM. The results for the Kcat (in [14]; in data set [16]; at Putative nitroreductase [5]) were 62 s⁻¹, 16 s⁻¹ and 2.26 s⁻¹, respectively. The viability at 24 h, up to 150 µM in [15] was over 80%. Moreover, the figures for the Km (in the data set on nitroreductase nfsA; in data set [18]; at Putative nitroreductase [22]) were 220 µM, 11000 µM and 1070 µM, respectively. The “fold change (FC)” value amounted to 13.04 in [19], 1 in [20], 0.38 on Putative nitroreductase [6] and 2.37 at Nitroreductase. Further, the outcome in the data set on PC-3 [21] was inactive. The molecule further displayed a Ki at Putative nitroreductase [7] of 5.96 µM.
